# KCNQ1 pot – potentiates or activates the human KCNQ1 potassium channel | hit rate 0.35% among 310,000 | B-score at 10 µM | P51787 | CHO-K1 KCNQ1, thallium flux FluxOR fluorescence; stronger effect = higher value | AID 2648;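 active = fluorescence ratio B-score, a plate-corrected score, at least three library SD, with initial intensity B-score within 5 SD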
#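 System: CHO-K1 cells stably expressing KCNQ1 / Medium: assay buffer for compound exposure, DMSO matched across wells / Reagent: thallium- and potassium-containing depolarizing buffer / Compound: one concentration, matched DMSO / Incubation: 20 min compound pretreatment at room temperature / Measured by: kinetic FluxOR fluorescence, 10 s baseline plus 110 s post-stimulus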
# KCNK3 inh – human KCNK3 channel inhibition, primary screen. CHO-KCNK3 thallium flux, FluxOR fluorescence; stronger effect = lower value. B-score at 10 µM. hit rate 0.84% among 340,000. AID 602410;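 active = B-score under library mean minus 4 SD, starting fluorescence ratio at most library mean plus 5 SD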;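 note: more negative B-score means stronger inhibition of thallium flux through KCNK3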
# KCNK9 inh – inhibitors of human KCNK9 two-pore domain potassium channel; Q9NPC2; HEK293 KCNK9, FluxOR thallium flux fluorescence; stronger effect = lower value; B-score at 10 µM; hit rate 1.2% among 310,000;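 active = ratio B-score over 3 SD below the library mean, with starting fluorescence within 5 SD of its mean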;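 note: negative B-score means less thallium flux so channel inhibition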
# hERG protect – compounds protecting human hERG from proarrhythmic drug block; CHO-hERG, FluxOR thallium flux, dofetilide IC70 present; activation (rescue from dofetilide block), less the hit threshold, % at 10 µM; hit rate 0.51% among 310,000;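 active = activation above the mean of controls blocked by dofetilide plus 5 SD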;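 note: thallium influx through hERG after potassium depolarization seen as dye fluorescence rise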
# KCNQ1 block – human KCNQ1 channel inhibition. hit rate 1.3% among 310,000. CHO-K1 KCNQ1, FluxOR thallium flux fluorescence; stronger effect = higher value. P51787. B-score at 10 µM. AID 2642;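 active = compounds whose thallium flux B-score, printed positive for inhibition, exceeds three library SD while starting fluorescence stays within three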;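 note: channel opened by potassium depolarization with thallium stimulus after 20 min compound exposure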
# KCNQ1 block val – human KCNQ1 channel inhibition, validation assay; shares compounds with KCNQ1 block; KCNQ1 cell line, FluxOR thallium flux fluorescence; inhibition, % at 10 µM; hit rate 93% among 1,600;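 active = primary screen active, with duplicate mean exceeding buffer control mean plus 3 SD of buffer wells, cut at about 28% in these data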;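 note: 0% = buffer control ratio and 100% = XE991 inhibitor control ratio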
# CHO KCNQ1 ctr – activity in parental CHO cells lacking KCNQ1; hit rate 21% among 1,600; AID 588366; fluorescence ratio (Tl flux) at 10 µM; parental CHO-K1, FluxOR thallium flux fluorescence ratio; stronger effect = lower value; zero means no signal rise above baseline; shares compounds with KCNQ1 block;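 active = mean of duplicate thallium-flux fluorescence ratios in parental host cells more than 5 SD below the buffer control mean, cut at about 0.38 in these data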;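 note: ratio is peak minus minimum fluorescence divided by baseline fluorescence; actives read low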
# KCNQ1 ephys val – confirmation of human KCNQ1 potassium channel inhibitors by electrophysiology | calls only at 10 µM | shares compounds with KCNQ1 block | hit rate 20% among 490 | KCNQ1-CHO cells, automated patch clamp current | AID 624120;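 active = KCNQ1 current drop exceeding 3 SD of negative control wells, seen in both duplicate runs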;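 note: steady state current during a 2 s step from -80 to +40 mV; negative values mean current inhibition and positive values mean potentiation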
# KCNQ2 spec – KCNQ1 inhibitor that also blocks rat KCNQ2 channel; shares compounds with KCNQ1 block; KCNQ2 cells, FluxOR thallium flux fluorescence; inhibition, % at 10 µM; hit rate 71% among 1,600; AID 651746;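 active = mean percent inhibition of the KCNQ2 thallium signal more than 5 SD above the buffer-only control wells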;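 note: KCNQ2 expressed in CHO cells; 0% = buffer control wells and 100% = XE-991 inhibitor control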
# KCNQ1-KCNE1 inh – KCNQ1 inhibitor that also blocks human KCNQ1/KCNE1 channel; shares compounds with KCNQ1 block; KCNQ1/KCNE1 cells, FluxOR thallium flux fluorescence; inhibition, % at 10 µM; hit rate 77% among 1,600; AID 652147;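 active = mean percent inhibition of duplicate wells above the buffer-only control mean plus 3 SD of those controls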;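 note: 0% = buffer only wells and 100% = XE-991 inhibitor control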
# An asterisk follows results filed as active; i = inactive; · = no result shown; + = active, no number. Sampled rows, rich in hits. Any-hit rate of the full collection: about 3.1%.
SMILES,KCNQ1 pot,KCNK3 inh,KCNK9 inh,hERG protect,KCNQ1 block,KCNQ1 block val,CHO KCNQ1 ctr,KCNQ2 spec,KCNQ1-KCNE1 inh,others
COc1cccc(NC(=O)c2nc(S(C)(=O)=O)ncc2Cl)c1,i,i,i,-7,7*,0,0.43,i,52%*,
O=C(CSCc1c(F)cccc1F)Nc1ccccc1,i,i,i,-6,i,·,·,·,·,
NC(=O)CSc1nc(C23CC4CC(CC(C4)C2)C3)nc2ccccc12,i,i,i,-17,6*,91*,0.39,i,94%*,KCNQ1 ephys val=i
O=C(Nc1cccc(Cl)c1)c1ccc(S(=O)(=O)NCC2CCCO2)cc1 (configuration not stated),i,i,i,-4,i,·,·,·,·,
COc1ccc2c(c1)C(O)C(CO)C(C(=O)O)C2 (configuration not stated),·,i,·,·,·,·,·,·,·,
O=C1Nc2c(Cl)cc(Cl)cc2C1=O,·,i,·,·,·,·,·,·,·,
CCN1CCN(CCNC(=O)c2ccc(/C=C3/Sc4ccccc4N(Cc4cccc(Cl)c4)C3=O)cc2)CC1,i,i,i,-33,14*,80*,0.34*,97%*,145%*,
CC(NC(=S)NC1CCCCC1)c1ccc(C(C)(C)C)cc1 (configuration not stated),i,i,i,-5,8*,104*,0.56,i,77%*,KCNQ1 ephys val=i
Cc1cc2ccccn2c1C(=O)c1ccc([N+](=O)[O-])cc1[N+](=O)[O-],i,i,i,-5,i,·,·,·,·,
Cc1cc(-c2ccc(S(=O)(=O)N3CCN(c4cccc(C)c4C)CC3)s2)on1,i,i,i,-4,i,·,·,·,·,
CC1=NN(C(=O)CCc2ccccc2)C(O)(c2ccncc2)C1 (configuration not stated),i,i,i,-2,i,·,·,·,·,
COc1ccc(-c2csc(NC(=O)C3CCN(c4ncnc5sc(C)c(C)c45)CC3)n2)cc1OC,i,i,i,-16,9*,122*,0.41,83%*,103%*,KCNQ1 ephys val=i
Cc1cc(C)c(C)c(S(=O)(=O)NCCCN2CCCC2=O)c1C,i,i,i,-5,i,·,·,·,·,
Cn1c(=O)c(NCCc2ccccc2)c2c3c(cccc31)C(=O)c1ccccc1-2,i,i,i,-44,29*,+,0.004*,i,i,
CCn1c(=O)c(C(=O)Nn2c(C)nc3ccccc3c2=O)c(O)c2ccccc21,i,i,i,-8,i,·,·,·,·,
CNc1ncnc2sc(-c3ccccc3)cc12,i,i,i,-7,i,·,·,·,·,
CC(C)(C)c1nc(NC(=O)Nc2ccccc2)sc1Br,i,i,i,-14,7*,92*,0.51,i,69%*,KCNQ1 ephys val=i
COc1ccccc1COC(=O)c1ccc(S(=O)(=O)N2CCOCC2)cc1,·,i,·,·,·,·,·,·,·,
CSc1nc2ccc(NS(=O)(=O)c3ccc(Cl)s3)cc2s1,i,i,i,-13,7*,103*,0.43,i,70%*,
Fc1ccc(NC(=S)Nc2cccnc2)cc1Cl,i,i,i,-13,8*,66*,0.47,i,34%*,
CCC(O)C1CCN(C(=O)c2cc(COc3ccc4ncccc4c3)on2)CC1 (configuration not stated),i,i,i,-15,8*,58*,0.48,100%*,i,
Cc1ccccc1CSCCNC(=S)Nc1ccccc1,i,i,i,-14,8*,62*,0.52,82%*,72%*,
Cc1ccc(Cl)c2c(N=Nc3ccccc3)c(O)[nH]c12,i,i,i,-5,6*,148*,0.29*,i,i,
Cc1ccc(/C=C2\SC(=S)N(CCCC(=O)Nc3ccccc3C(=O)O)C2=O)cc1,i,i,i,-15,i,·,·,·,·,
COc1cccc(NC(=O)COc2cc(O)c3c(c2)OC(C)(C)CC3=O)c1,i,i,i,-13,7*,49*,0.44,78%*,70%*,
SMILES,KCNQ1 pot,KCNK3 inh,KCNK9 inh,hERG protect,KCNQ1 block,KCNQ1 block val,CHO KCNQ1 ctr,KCNQ2 spec,KCNQ1-KCNE1 inh,others
O=C(Nc1ccc(Br)cc1)Nc1cnccn1,i,i,i,-11,7*,0,0.56,i,i,
O=C(Nc1ccccc1)Nc1ccccc1NS(=O)(=O)c1cccs1,i,i,i,-21,10*,64*,0.51,64%*,i,
Nc1nnnn1CC(=O)N/N=C/C=C/c1ccccc1,i,i,i,-6,i,·,·,·,·,
O=[N+]([O-])c1c(Nc2cccc(O)c2)cc(Cl)c2nonc12,i,i,-8*,-33,24*,166*,0.29*,129%*,+,
COc1ccc(NS(=O)(=O)N2CCCCC2)cc1,·,i,·,·,·,·,·,·,·,
CC(C)(C)c1ccc(NC(=O)COc2ccc(-n3ccnc3)cc2)cc1,i,i,i,-17,7*,130*,0.47,74%*,40%*,
Cc1ccc(-c2csc3ncn(CC(N)=O)c(=O)c23)cc1C,i,i,i,-2,i,·,·,·,·,
O=C(CN1c2cccc3cccc(c23)S1(=O)=O)Nc1ccccc1F,i,i,i,-3,i,·,·,·,·,
CCOc1ccccc1C(=O)NC1CCN(Cc2ccccc2)CC1,i,i,i,-2,i,·,·,·,·,
COc1ccc(C(NC(=O)C2CCCCC2)c2c(O)ccc3ccccc23)cc1 (configuration not stated),i,i,i,-5,7*,82*,0.43,89%*,92%*,
c1ccc(Cn2nnnc2C(c2ccccc2)N2CCN(c3nc4ccccc4s3)CC2)cc1 (configuration not stated),i,i,i,-9,i,·,·,·,·,
O=C(Nc1cccnc1)c1ccc(COc2ccccc2Cl)o1,i,i,i,-1,i,·,·,·,·,
CC1CCC(NC(=O)CCS(=O)(=O)c2ccc3c(c2)CC(C)N3C(=O)C2CC2)CC1 (configuration not stated),i,i,i,-8,i,·,·,·,·,
CCc1ccccc1NC(=O)C1CCCN(S(=O)(=O)c2ccc3c(c2)CC(C)N3C(C)=O)C1 (configuration not stated),i,i,i,-10,i,·,·,·,·,
CCN(CCn1cccn1)C(=O)C1CCC(=O)N(CCN2CCOCC2)C1 (configuration not stated),i,i,i,-10,i,·,·,·,·,
N#Cc1ccc(OCc2cccc(S(=O)(=O)N3CCOCC3)c2)cc1,i,i,i,-8,i,·,·,·,·,
